Reference: ChEMBL document CHEMBL1148024, “Novel inhibitors of fatty acid amide hydrolase” (Bioorg Med Chem Lett, 2007)
Activity calls are given as the source filed them. The rule behind the calls is not given here.

Tests used:
Rattus norvegicus [1] = experiment: Antinociceptive effect in rat at 10 mg/kg, iv by thermal escape test; assay type: functional, organism-based; set-up: dose 10 mg/kg
Procedure, shortened: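 Rats were dosed iv with test compound at 0.1, 1 and 10 mg/kg, 15 min before exogenous anandamide (1 mg/kg, iv). Antinociception was read in the Hargreaves thermal escape test from 3 to 30 min after anandamide.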

[2] = molecular target: T1, Fatty-acid amide hydrolase 1 (Homo sapiens, UniProt O00519); experiment: Inhibition of human FAAH expressed in H4 cells; assay type: cell-based
T1 sequence (O00519 whole entry): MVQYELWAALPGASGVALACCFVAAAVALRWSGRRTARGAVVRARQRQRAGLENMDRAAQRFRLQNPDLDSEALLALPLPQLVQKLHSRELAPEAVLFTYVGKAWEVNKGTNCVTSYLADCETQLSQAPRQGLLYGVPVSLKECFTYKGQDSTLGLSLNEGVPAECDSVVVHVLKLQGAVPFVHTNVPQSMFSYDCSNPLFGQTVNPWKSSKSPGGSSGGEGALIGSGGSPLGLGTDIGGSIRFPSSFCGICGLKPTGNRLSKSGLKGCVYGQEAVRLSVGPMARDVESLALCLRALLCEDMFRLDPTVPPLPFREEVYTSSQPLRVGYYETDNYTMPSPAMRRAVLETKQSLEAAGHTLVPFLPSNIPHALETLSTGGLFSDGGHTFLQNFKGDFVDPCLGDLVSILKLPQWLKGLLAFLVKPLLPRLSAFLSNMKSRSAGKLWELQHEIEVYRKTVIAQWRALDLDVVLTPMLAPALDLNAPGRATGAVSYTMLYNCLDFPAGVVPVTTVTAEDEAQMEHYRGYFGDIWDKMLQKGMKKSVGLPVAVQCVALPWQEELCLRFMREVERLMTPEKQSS
Procedure, shortened: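 Enzyme source: crude membrane homogenates from H4 cells transfected with human FAAH. Activity measured by a modified Omeir et al. method. IC50 taken from a four-parameter logistic fit of dose–response curves.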

Rattus norvegicus [3] = experiment: Antinociceptive effect in rat persistent pain model assessed as suppression of formalin-induced paw flinches at 20 mg/kg, iv relative to control; assay type: functional, organism-based; set-up: dose 20 mg/kg
Rattus norvegicus [4] = experiment: Antinociceptive effect in rat persistent pain model assessed as suppression of formalin-induced paw flinches at 20 mg/kg, iv in presence of SR-141716A; assay type: functional, organism-based; set-up: dose 20 mg/kg
Procedure, shortened: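 CB1 antagonist SR141716A was given ip at 3 or 10 mg/kg at -30 min. Test compound (20 mg/kg) followed iv via jugular catheter at -15 min, then subcutaneous paw formalin at 0 min. Paw-flinch frequency was scored in Phase I (acute) and Phase II (persistent). Groups were compared with vehicle by Dunnett's test.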

Rattus norvegicus [5] = experiment: Effect on neuropathic pain in rat chung model assessed as reversal of tactile allodynia at 20 mg/kg, iv; assay type: functional, organism-based; set-up: dose 20 mg/kg
[6] = molecular target: T2, Cytosolic phospholipase A2 (Homo sapiens, UniProt P47712); experiment: Inhibition of cPLA2 activity
T2 sequence (P47712 whole entry): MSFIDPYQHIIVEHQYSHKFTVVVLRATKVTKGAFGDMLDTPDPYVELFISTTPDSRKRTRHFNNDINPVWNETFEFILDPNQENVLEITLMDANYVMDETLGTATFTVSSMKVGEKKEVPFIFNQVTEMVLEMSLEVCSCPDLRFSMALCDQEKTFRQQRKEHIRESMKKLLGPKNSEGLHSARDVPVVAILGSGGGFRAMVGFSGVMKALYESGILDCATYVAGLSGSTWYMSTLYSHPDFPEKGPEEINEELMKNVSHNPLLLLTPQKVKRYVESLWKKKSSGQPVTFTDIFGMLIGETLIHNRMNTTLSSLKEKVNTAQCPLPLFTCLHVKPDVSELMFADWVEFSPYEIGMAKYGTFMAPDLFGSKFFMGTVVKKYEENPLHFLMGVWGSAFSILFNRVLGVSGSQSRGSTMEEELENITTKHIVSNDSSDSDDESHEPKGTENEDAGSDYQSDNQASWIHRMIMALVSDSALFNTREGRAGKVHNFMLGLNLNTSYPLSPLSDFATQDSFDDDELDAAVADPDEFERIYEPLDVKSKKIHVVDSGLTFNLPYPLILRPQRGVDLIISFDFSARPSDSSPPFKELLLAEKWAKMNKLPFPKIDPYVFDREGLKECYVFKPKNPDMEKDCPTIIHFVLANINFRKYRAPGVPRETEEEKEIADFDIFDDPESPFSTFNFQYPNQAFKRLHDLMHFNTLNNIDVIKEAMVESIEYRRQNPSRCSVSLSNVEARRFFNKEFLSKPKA

Cannabinoid receptor 1 = Cannabinoid receptor 1 (Homo sapiens, UniProt P21554); experiment: Displacement of [3H]CP-55940 from CB1 receptor expressed in HEK cells; assay type: cell-based, HEK293
Chain of Cannabinoid receptor 1 (P21554 whole entry): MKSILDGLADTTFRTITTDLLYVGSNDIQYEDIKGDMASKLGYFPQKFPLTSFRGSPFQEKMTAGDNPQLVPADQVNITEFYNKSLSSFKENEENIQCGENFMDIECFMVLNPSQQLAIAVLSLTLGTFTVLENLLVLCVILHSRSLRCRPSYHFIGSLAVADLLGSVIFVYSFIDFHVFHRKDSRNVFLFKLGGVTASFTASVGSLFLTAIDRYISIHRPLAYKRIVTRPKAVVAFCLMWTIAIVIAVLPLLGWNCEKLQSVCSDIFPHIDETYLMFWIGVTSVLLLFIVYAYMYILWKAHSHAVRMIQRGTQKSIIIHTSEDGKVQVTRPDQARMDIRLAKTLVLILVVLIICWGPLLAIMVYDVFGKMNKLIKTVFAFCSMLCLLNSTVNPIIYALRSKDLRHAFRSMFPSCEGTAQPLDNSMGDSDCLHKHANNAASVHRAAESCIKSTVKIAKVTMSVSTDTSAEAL

Cannabinoid receptor 2 = Cannabinoid receptor 2 (Homo sapiens, UniProt P34972); experiment: Displacement of [3H]CP-55940 from CB2 receptor expressed in CHO cells; assay type: cell-based
Chain of Cannabinoid receptor 2 (P34972 whole entry): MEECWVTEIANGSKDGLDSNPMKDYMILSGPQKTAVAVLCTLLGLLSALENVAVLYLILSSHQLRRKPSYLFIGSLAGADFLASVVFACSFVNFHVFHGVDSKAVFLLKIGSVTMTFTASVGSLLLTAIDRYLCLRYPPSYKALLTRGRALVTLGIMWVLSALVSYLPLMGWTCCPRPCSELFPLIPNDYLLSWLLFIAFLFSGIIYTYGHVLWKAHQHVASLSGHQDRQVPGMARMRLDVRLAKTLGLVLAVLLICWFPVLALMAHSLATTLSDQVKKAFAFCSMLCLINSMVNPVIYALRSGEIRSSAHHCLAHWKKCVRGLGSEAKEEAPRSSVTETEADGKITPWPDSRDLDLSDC

| IC50 [2] [nM] | Compound | other results |
| --- | --- | --- |
| 970 | Cc1nc(-c2ccccc2)c(-c2ccccc2)n1CCCCCCC(=O)N(C)C |  |
| > 100000 | CCOC(=O)CC(CCCCCn1c(C)nc(-c2ccccc2)c1-c1ccccc1)C(C)C (centres undefined) |  |
| 10000 | Cc1nc(-c2ccccc2)c(-c2ccccc2)n1CCCCCCNC(=O)Nc1ccccc1 |  |
| 32 | CCOC(=O)CCCCCn1c(CC)nc(-c2ccccc2)c1-c1ccccc1 |  |
| 9900 | CCOC(=O)CC(CC)CCCCCn1c(C)nc(-c2ccccc2)c1-c1ccccc1 (centres undefined) |  |
| 64 | CCOC(=O)CCCCCCn1c(C)nc(-c2ccc(F)cc2)c1-c1ccc(F)cc1 |  |
| > 100000 | CCCN(CCCCCCn1c(C)nc(-c2ccccc2)c1-c1ccccc1)C(=O)Oc1ccccc1F |  |
| 31 | CCc1nc(-c2ccccc2)c(-c2ccccc2)n1CCCCCCCC(=O)OC |  |
| 1700 | CNC(=O)CCCCCCn1c(C)nc(-c2ccccc2)c1-c1ccccc1 |  |
| > 10000 | CCOC(=O)CCCCOc1ccc(-n2cnc(-c3ccccc3)c2-c2ccccc2)cc1 |  |
| > 100000 | CCN(CCCCCCn1c(C)nc(-c2ccccc2)c1-c1ccccc1)C(=O)Oc1ccccc1F |  |
| > 10000 | CNC(=O)NCCCCCCn1c(C)nc(-c2ccccc2)c1-c1ccccc1 |  |
| 130 | CCOC(=O)CC(C)CCCCCn1c(C)nc(-c2ccccc2)c1-c1ccccc1 (centres undefined) |  |

Further lines, the molecule ahead of its results:

| Compound | IC50 [2] [nM] | other results |
| --- | --- | --- |
| CCCCC/C=C\C/C=C\C/C=C\C/C=C\CCCC(=O)NCCO |  | Activity (Rattus norvegicus [1]): inactive |
| Cc1nc(-c2ccccc2)c(-c2ccccc2)n1CCCCCC(C)NC(=O)Oc1ccccc1F (centres undefined) | 4.2 |  |
| Cc1nc(-c2ccc(F)cc2)c(-c2ccc(F)cc2)n1CCCCCCNC(=O)Oc1c(F)cccc1F | 24 |  |
| Cc1nc(-c2ccccc2)c(-c2ccccc2)n1CCCCCCNC(=O)Oc1ccccc1 | 5.3 |  |
| Cc1nc(-c2ccccc2)c(-c2ccccc2)n1CCCCCCNC(=O)Oc1ccccc1F | 2 | Activity (Rattus norvegicus [1]): inactive; Activity (Rattus norvegicus [3]): Active; Activity (Rattus norvegicus [4]): inactive; Activity (Rattus norvegicus [5]): Active; Ki [6]: 15 µM; Ki (Cannabinoid receptor 1): 23 µM; Ki (Cannabinoid receptor 2): 28 µM |
| CCOC(=O)CCCCCCn1c(CC)nc(-c2ccccc2)c1-c1ccccc1 | 11 |  |
| COC(=O)COc1cccc(-n2cnc(-c3ccccc3)c2-c2ccccc2)c1 | 6500 |  |
| CCOC(=O)CCCOc1cccc(-n2cnc(-c3ccccc3)c2-c2ccccc2)c1 | 91 |  |
| Cc1nc(-c2ccc(F)cc2)c(-c2ccc(F)cc2)n1CCCCCCNC(=O)Oc1ccccc1F | 10 |  |
| CCC(CCCCCn1c(C)nc(-c2ccccc2)c1-c1ccccc1)NC(=O)Oc1ccccc1F (centres undefined) | 30 |  |
| CCOC(=O)CCCOc1ccc(-n2cnc(-c3ccccc3)c2-c2ccccc2)cc1 | 64 |  |
| COC(=O)COc1ccc(-n2cnc(-c3ccccc3)c2-c2ccccc2)cc1 | 670 |  |
| Cc1nc(-c2ccccc2)c(-c2ccccc2)n1CCCCCC(NC(=O)Oc1ccccc1F)C(C)C (centres undefined) | 250 |  |
| Cc1nc(-c2ccccc2)c(-c2ccccc2)n1CCCCCC(NC(=O)Oc1ccccc1F)c1ccccc1 (centres undefined) | 110 |  |
